Laboratory results: ChEMBL document CHEMBL1143002, “Discovery and structure-activity relationships of piperidinone- and piperidine-constrained phenethylamines as novel, potent, and selective dipeptidyl peptidase IV inhibitors” (J Med Chem, 2007)

Key:
[1] = Plasma clearance in rat at 5 mg/kg, iv; type: ADME, organism-based; set-up: dose 5 mg/kg, route intravenous
In short: (§1)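 Rats (n = 6) dosed at 5 mg/kg by iv and po routes. Plasma clearance and steady-state volume of distribution were taken from iv dosing. Cmax (maximal concentration) and terminal half-life were taken from oral dosing. AUC and oral bioavailability (F) are also reported.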

[2] = Cmax in rat at 5 mg/kg, po; type: ADME, organism-based; set-up: dose 5 mg/kg, route oral; conditions: in vivo; in short: as §1
[3] = Oral bioavailability in rat at 5 mg/kg, po; type: ADME, organism-based; conditions: in vivo; in short: as §1
[4] = Half life in rat at 5 mg/kg, po; type: ADME, organism-based; set-up: dose 5 mg/kg, route oral; conditions: in vivo; in short: as §1
Rattus norvegicus = experiment: AUC in rat at 5 mg/kg, po; type: ADME, organism-based, Plasma; set-up: dose 5 mg/kg, route oral; conditions: in vivo; in short: as §1
[5] = Volume of distribution at steady state in rat at 5 mg/kg, iv; type: ADME, organism-based; set-up: dose 5 mg/kg, route intravenous; conditions: in vivo, read-out: Vss; in short: as §1
Dipeptidyl peptidase 8 = Dipeptidyl peptidase 8 (Homo sapiens, UniProt Q6V1X1); experiment: Inhibition of DPP8
Sequence of Dipeptidyl peptidase 8 (Q6V1X1 whole entry): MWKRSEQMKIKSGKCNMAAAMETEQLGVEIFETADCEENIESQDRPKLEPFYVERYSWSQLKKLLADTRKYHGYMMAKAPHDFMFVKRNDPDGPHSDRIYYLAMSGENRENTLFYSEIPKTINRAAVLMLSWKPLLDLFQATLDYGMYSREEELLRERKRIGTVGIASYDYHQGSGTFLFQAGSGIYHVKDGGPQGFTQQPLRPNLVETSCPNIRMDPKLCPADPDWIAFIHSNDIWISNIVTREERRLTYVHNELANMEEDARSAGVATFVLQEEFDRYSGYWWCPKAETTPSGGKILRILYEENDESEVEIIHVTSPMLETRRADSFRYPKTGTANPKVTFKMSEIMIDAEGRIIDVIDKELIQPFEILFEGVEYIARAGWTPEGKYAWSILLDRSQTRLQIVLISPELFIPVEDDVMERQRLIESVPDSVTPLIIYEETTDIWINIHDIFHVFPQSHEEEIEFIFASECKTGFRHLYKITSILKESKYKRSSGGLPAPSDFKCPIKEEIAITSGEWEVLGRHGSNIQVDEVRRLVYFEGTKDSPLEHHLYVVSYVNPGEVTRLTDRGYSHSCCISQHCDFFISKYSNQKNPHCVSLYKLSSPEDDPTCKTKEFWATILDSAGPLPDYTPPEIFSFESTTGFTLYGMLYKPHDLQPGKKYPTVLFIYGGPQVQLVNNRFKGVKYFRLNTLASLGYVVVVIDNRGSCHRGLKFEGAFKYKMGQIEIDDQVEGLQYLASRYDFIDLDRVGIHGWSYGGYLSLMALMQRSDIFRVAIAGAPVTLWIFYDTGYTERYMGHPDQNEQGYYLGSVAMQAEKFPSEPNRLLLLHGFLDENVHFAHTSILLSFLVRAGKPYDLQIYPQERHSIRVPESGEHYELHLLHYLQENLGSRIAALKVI

Dipeptidyl peptidase 9 = Dipeptidyl peptidase 9 (Homo sapiens, UniProt Q86TI2); experiment: Inhibition of DPP9
Sequence of Dipeptidyl peptidase 9 (Q86TI2 whole entry): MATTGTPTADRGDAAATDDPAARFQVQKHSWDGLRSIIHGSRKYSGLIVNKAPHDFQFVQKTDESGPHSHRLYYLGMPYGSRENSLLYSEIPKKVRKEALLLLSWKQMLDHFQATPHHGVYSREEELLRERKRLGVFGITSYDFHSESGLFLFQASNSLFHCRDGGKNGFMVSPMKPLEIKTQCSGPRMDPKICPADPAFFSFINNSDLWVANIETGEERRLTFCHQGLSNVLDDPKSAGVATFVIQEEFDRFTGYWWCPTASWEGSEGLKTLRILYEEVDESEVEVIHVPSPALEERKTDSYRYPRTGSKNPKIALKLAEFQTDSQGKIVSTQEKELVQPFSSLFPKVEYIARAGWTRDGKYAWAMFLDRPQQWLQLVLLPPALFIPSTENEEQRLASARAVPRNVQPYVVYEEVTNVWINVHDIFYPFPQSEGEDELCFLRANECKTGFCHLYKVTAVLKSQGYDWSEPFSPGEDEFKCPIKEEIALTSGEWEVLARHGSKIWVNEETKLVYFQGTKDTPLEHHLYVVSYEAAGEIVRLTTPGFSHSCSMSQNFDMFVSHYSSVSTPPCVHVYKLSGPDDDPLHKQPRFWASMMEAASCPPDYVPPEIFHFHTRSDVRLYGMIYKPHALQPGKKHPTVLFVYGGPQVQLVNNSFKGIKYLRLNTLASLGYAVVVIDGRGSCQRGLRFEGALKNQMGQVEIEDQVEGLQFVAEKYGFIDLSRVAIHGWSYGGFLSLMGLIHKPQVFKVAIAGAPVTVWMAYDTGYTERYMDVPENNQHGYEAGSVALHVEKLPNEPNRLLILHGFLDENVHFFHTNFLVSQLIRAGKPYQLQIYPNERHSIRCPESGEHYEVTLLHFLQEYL

clearance [1] [mL/min/kg]	Cmax [2] [ng/mL]	bioavailability [3] [%]	half-life [4] [h]	AUC (Rattus norvegicus) [ng·h/mL]	Vd [5] [L/kg]	Ki (Dipeptidyl peptidase 8) [µM]	Ki (Dipeptidyl peptidase 9) [µM]	SMILES
36.3	192	9	0.42	223	1.04			Cl.N[C@H]1CN(CCc2ccc3c(c2)OCO3)C(=O)C[C@@H]1c1cc(F)c(F)cc1F
30.2	710	27.6	1.8	771	1.24			CS(=O)(=O)c1cccc(CCN2C[C@H](N)[C@@H](c3cc(F)c(F)cc3F)CC2=O)c1
3.17	2000	90.3	7.8	24400	1.28	> 30	> 30	CS(=O)(=O)c1cccc(-c2cc(N3C[C@H](N)[C@@H](c4cc(F)c(F)cc4F)CC3=O)ncn2)c1
						> 30		N[C@H]1CN(c2cc(N3CC[C@@H](O)C3)ncn2)C(=O)C[C@@H]1c1cc(F)c(F)cc1F
